Two molecules from ChEMBL document CHEMBL5149984, “Discovery of HN37 as a Potent and Chemically Stable Antiepileptic Drug Candidate” (J Med Chem, 2021) can be followed below.

Data set [1] in a line: Cmax in Kunming mouse plasma at 5 mg/kg, po measured upto 24 hrs by LC-MS/MS method. Details: dose 5 mg/kg, time < 24 hrs, route po. The class given is ADME, organism-based. A digest of the protocol:
(§1)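 KM male mice (18−24 g), fasted 12 h before and 2 h after dosing. HN37 given orally at 5 mg/kg in 5% DMSO/5% Tween 80/90% saline, or iv at 2 mg/kg after dilution in saline with 1% Tween 80; n = 3 per time point. Blood sampled 0.25–24 h (from 0.083 h after iv); whole brain taken after oral dosing. Plasma and brain extracted with acetonitrile, quantified by LC−MS/MS; AUC0−t by trapezoidal method.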

The nature of data set [2]: AUC(0 to t) in Kunming mouse brain at 5 mg/kg, po measured upto 24 hrs by LC-MS/MS method. The class given is ADME, organism-based. Details: dose 5 mg/kg, time < 24 hrs, route po. Summed up: as §1
The target of another data set is CYP2C9 (Homo sapiens, UniProt P11712). Description: Inhibition of human liver microsome CYP2C9 at 0.10 to 50 uM preincubated with NADPH for 0.5 hrs followed by substrate addition by LC-MS/MS method relative to control. It counts as ADME. The settings on record: liver microsomes, dose 0.1-50 µM. On the technique in general: Liver microsomes are vesicles of endoplasmic reticulum, rich in cytochrome P450 enzymes.

A further data set addresses Cytochrome P450 2B6 (Homo sapiens, UniProt P20813). In words: Time dependent inhibition of human liver microsome CYP2B6 preincubated for 0.5 hrs in absence of NADPH followed by substrate addition by LC-MS/MS method. It counts as ADME, microsomes. A digest of the protocol: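 Human liver microsomes preincubated 0.5 h with 0.10–50 μM test compound, with or without NADPH, then CYP-specific probe substrate added and incubation continued. Metabolite measured by LC-MS/MS; % activity remaining relative to no-compound control; IC50 fitted by Probit model. For CYP3A4, midazolam 1′-hydroxylation and testosterone 6β-hydroxylation were read separately.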

For a further data set, the target named is CYP2B6 (Homo sapiens, UniProt P20813). In words: Ratio of IC50 for human liver microsome CYP2B6 in absence of NADPH to IC50 for human liver microsome CYP2B6 in presence of NADPH. To be noted: liver microsomes, read-out: Ratio IC50.
In a further data set the target is CYP2C8 (Homo sapiens, UniProt P10632). Description: Ratio of IC50 for human liver microsome CYP2C8 in absence of NADPH to IC50 for human liver microsome CYP2C8 in presence of NADPH. The settings on record: liver microsomes, read-out: Ratio IC50.
Data set [3] deals with T1, Potassium voltage-gated channel subfamily KQT member 4 (Homo sapiens) (UniProt P56696).
T1 sequence (whole entry): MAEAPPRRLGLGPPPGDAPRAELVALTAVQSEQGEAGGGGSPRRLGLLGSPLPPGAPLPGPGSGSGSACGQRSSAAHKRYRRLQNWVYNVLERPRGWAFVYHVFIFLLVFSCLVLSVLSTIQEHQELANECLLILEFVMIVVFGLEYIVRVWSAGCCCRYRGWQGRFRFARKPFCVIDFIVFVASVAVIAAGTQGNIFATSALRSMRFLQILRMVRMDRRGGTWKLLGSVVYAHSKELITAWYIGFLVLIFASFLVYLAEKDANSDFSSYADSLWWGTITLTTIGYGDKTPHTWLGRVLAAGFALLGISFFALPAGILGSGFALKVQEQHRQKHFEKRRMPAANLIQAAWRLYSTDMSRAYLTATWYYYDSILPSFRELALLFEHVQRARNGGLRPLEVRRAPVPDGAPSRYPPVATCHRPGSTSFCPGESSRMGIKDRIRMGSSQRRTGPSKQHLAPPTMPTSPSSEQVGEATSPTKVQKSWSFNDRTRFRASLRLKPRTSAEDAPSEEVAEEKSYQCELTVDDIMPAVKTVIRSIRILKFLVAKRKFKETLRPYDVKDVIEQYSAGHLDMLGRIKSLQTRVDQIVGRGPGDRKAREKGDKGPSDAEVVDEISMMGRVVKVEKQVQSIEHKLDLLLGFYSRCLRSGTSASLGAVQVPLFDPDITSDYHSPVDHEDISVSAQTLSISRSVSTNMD
In words: Agonist activity at human KCNQ4 channel expressed in CHO cells assessed as shift of half voltage of maximal activation at 0.1 uM by patch clamp method. It counts as cell-based. The settings on record: filed as agonist. Summed up: (§2)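 Whole-cell patch clamp at room temperature on CHO cells (DMEM/F12, 10% FBS) transiently co-transfected with EGFP and hKCNQ1, rKCNQ2, rKCNQ3 A278T, hKCNQ4 or hKCNQ5; KCNQ2/3 at 1:1 cDNA ratio. Pipette solution 145 mM KCl, 5 mM MgATP, pH 7.3; bath 140 mM NaCl, 5 mM KCl, pH 7.4, under perfusion. V1/2 from Boltzmann fits; I/I0 is current amplitude with versus without compound; n = 4−6.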
(The patch-clamp technique gives a direct electrical read-out from membranes.)

Data set [4] concerns the target T2, Potassium voltage-gated channel subfamily KQT member 1 (Homo sapiens, UniProt P51787).
T2 sequence (P51787 whole entry): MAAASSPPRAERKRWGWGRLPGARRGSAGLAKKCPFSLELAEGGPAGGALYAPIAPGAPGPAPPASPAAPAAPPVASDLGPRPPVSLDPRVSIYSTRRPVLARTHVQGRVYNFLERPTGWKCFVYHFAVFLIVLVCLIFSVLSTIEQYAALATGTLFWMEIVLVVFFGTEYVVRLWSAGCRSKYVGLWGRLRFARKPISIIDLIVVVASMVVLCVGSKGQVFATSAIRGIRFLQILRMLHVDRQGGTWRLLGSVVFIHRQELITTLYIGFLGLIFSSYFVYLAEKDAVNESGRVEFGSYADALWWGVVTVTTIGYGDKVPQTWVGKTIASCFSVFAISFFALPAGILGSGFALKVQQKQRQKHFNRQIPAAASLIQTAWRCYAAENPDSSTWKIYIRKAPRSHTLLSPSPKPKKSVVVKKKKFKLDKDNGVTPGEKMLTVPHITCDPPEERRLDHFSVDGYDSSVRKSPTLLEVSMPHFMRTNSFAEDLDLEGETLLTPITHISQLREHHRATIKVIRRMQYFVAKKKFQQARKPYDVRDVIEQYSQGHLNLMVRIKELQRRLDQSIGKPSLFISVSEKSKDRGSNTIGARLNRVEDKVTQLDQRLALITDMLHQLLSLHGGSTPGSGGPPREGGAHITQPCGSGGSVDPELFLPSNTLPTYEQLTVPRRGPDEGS
In words: Agonist activity at human KCNQ1 channel expressed in CHO cells assessed as amplitude change of outward current at 10 uM by patch clamp method. The class given is cell-based. Summed up:
as §2

The test system of the next data set is Mus musculus. In words: Anticonvulsant activity in MES induced Kunming mouse model of seizure at 60 mg/kg, po. The class given is functional. A digest of the protocol:
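MES test in male KM mice. Compounds freshly suspended in 0.5% CMC-Na and given by gavage at 20 mL/kg; 160 V stimulus through ear clips. Protection scored as absence of hindlimb tonic extension; time course at 0.25, 0.5, 1 and 2 h, otherwise tested at 1 h. ED50 from dose−response by nonlinear regression; Fisher's exact test versus vehicle.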

Data set [5] can be described thus: Neurotoxicity in Kunming mouse assessed as motor impairment rate at 250 mg/kg, po after 1 hr by rotarod test. It counts as toxicity, organism-based. To be noted: in vivo. Summed up:
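Male KM mice dosed intragastrically with compound freshly suspended in 0.5% CMC-Na. Rotarod performance scored 1 h after dosing as the fraction of animals showing motor impairment. Fisher's exact test versus vehicle; TD50 from nonlinear dose−response fit.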
Background: Falling from the rotarod earlier than controls is read as motor impairment.

Chain of CYP2B6 (P20813 whole entry): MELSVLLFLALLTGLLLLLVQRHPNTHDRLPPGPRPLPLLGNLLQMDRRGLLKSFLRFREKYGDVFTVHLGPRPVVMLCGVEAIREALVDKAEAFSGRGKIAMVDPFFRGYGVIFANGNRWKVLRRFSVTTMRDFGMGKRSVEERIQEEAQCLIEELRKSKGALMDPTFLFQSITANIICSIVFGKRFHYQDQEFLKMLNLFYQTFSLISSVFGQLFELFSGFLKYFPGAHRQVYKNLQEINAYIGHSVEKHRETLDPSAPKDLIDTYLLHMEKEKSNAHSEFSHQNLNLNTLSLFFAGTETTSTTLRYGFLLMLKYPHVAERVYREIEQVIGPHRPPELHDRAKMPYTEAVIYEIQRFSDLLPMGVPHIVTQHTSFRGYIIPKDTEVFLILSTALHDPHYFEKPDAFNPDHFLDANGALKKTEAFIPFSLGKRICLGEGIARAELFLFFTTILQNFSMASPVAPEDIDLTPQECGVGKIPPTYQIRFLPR
Chain of Cytochrome P450 2B6 (P20813 whole entry): as above
Chain of CYP2C9 (P11712 whole entry): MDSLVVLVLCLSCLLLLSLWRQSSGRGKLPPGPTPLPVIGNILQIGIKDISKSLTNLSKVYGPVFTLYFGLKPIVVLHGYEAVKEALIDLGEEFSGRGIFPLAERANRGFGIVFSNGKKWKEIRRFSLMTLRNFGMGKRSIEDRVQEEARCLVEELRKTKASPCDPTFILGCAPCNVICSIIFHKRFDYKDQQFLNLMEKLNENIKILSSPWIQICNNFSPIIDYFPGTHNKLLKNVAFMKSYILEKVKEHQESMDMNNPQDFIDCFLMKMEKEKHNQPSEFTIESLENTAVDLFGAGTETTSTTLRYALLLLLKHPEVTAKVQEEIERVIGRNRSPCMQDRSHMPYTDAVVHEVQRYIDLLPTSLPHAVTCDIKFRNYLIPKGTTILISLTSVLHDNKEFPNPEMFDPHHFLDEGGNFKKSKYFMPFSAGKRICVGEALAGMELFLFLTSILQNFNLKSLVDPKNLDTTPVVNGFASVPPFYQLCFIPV
Chain of CYP2C8 (P10632 whole entry): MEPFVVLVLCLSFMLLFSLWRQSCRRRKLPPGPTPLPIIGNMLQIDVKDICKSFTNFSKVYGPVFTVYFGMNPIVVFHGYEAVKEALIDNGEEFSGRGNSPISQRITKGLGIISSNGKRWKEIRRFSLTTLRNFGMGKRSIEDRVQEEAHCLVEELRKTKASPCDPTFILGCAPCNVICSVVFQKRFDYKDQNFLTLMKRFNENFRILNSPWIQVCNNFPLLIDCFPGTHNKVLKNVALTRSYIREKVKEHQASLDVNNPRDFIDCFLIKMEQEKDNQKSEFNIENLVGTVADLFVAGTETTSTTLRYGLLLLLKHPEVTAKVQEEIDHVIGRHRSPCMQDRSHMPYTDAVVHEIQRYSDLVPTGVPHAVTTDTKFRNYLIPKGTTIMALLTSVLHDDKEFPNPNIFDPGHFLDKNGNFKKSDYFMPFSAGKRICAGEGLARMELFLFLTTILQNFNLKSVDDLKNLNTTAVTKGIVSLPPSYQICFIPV

`C#CCN(Cc1ccc(F)cc1)c1cc(C)c(NC(=O)OC)c(C)c1`: in data set [1], the concentration peaked (Cmax) at 134 ng/mL. Further, in data set [2], the AUC(0-t) at 24 h was 716 ng·h/mL. This molecule gave an inhibition at 0.5 h, up to 50 µM on CYP2C9 of under 25%. It took 141 µM to reach half-maximal inhibition against Cytochrome P450 2B6 (IC50). Further, the IC50 shift at CYP2B6 and at CYP2C8 was over 1.5 each time. For the same molecule, the Activity in [3] was -56.6 mV.
As to `CCOC(=O)Nc1ccc(NCc2ccc(F)cc2)cc1N` [EZOGABINE], the Activity in data set [4] is 1.01; with Mus musculus, 62.5%; in data set [5] it was 62.5%.

Broadly, the Cmax is the highest concentration seen after dosing. The AUC(0-t) is the area under the concentration-time curve up to a stated or last time point. The low end stands for low exposure, the high end for high exposure. Usually inhibition stands for the percentage by which the read-out fell short of the control. Lower therefore signals a weak effect. Broadly, the IC50 is the concentration that inhibits the measured activity by half. High values mean weaker potency, low ones greater potency.
